Measured values: ChEMBL document CHEMBL2380254, “Optimization of tocotrienols as antiproliferative and antimigratory leads” (Eur J Med Chem, 2013)

How the values were obtained:
SNB-19 [1] = experiment: Growth inhibition of human SNB19 cells assessed as cell growth at 10 uM after 48 hrs by sulforhodamine B assay; assay type: functional; conditions: SNB-19, 48 h, read-out: Activity
In short: (§1)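 Single-dose NCI-60 test at 10 µM. Cells were grown in RPMI 1640 with 5% FBS and 2 mM L-glutamine, preincubated 24 h, with T0 plates TCA-fixed. Exposure was 48 h at 37 °C, 5% CO2. Cells were fixed with cold TCA (final 10%, 4 °C, 60 min), stained with SRB and read at 515 nm. Percent growth was taken relative to T0 and untreated control; negative values denote cell kill.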

OVCAR-4 [2] = experiment: Growth inhibition of human OVCAR4 cells after 48 hrs by sulforhodamine B assay; assay type: functional; conditions: OVCAR-4, 48 h
In short: (§2)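 NCI-60 panel cells grown in RPMI 1640 with 5% FBS and 2 mM L-glutamine, seeded at 5000–40,000 cells/well and preincubated 24 h. Five 10-fold dilutions (0.001–100 µM) from DMSO stocks were added for 48 h at 37 °C. Adherent cells were fixed with cold TCA (10% final) for 60 min at 4 °C, stained with 0.4% SRB, and read at 515 nm. GI50 was set where 100×(T−T0)/(C−T0)=50.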

MCF7 = experiment: Antiproliferative activity against human MCF7 cells by MTT assay; assay type: functional, cell-based
In short: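 Cells plated at 8 × 10^3/well (MDA-MB-231) or 10^4/well (MCF7) in 96-well plates. Compounds fed in media with 5% FBS (MDA-MB-231) or 1% FBS (MCF7). MTT read-out of viable cells.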

U-251 = experiment: Growth inhibition of human U251 cells after 48 hrs by sulforhodamine B assay; assay type: functional; conditions: U-251, 48 h
In short: (§3)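 NCI-60 five-dose screen. Cells were grown in RPMI 1640 with 5% FBS and 2 mM L-glutamine, plated at 5000–40,000 cells/well and incubated 24 h before dosing, with T0 plates TCA-fixed. DMSO stocks were diluted to doses of […] and exposed 48 h at 37 °C, 5% CO2. Cells were fixed with cold TCA (final 10%, 60 min, 4 °C), stained with 0.4% SRB in 1% acetic acid for 10 min, solubilized in 10 mM trizma base and read at 515 nm. GI50 is where 100×(T−T0)/(C−T0)=50.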

RXF 393 = experiment: Growth inhibition of human RXF393 cells after 48 hrs by sulforhodamine B assay; assay type: functional; conditions: RXF 393, 48 h; in short: as §2
CAKI-1 = experiment: Growth inhibition of human CAKI-1 cells assessed as cell growth at 10 uM after 48 hrs by sulforhodamine B assay; assay type: functional; conditions: CAKI-1, 48 h, read-out: Activity
In short: (§4)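 NCI-60 single-dose screen at 10 µM: cells in RPMI 1640 with 5% FBS, preincubated 24 h, then exposed 48 h at 37 °C. TCA fixation (16% final for suspension cells), SRB staining, absorbance 515 nm. Percent growth relative to time-zero and untreated control plates; negative values indicate cell kill.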

DU-145 = experiment: Growth inhibition of human DU145 cells after 48 hrs by sulforhodamine B assay; assay type: functional; conditions: DU-145, 48 h
In short: (§5)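 NCI-60 screen: cells in RPMI 1640 with 5% FBS and 2 mM glutamine, 5000–40,000 cells/well, preincubated 24 h. Five concentrations (10-fold dilutions; 100 to 0.001 µM) applied for 48 h at 37 °C. TCA fixation, SRB stain, absorbance at 515 nm. Time-zero plates included; GI50 where 100×(T−T0)/(C−T0)=50.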

786-0 = experiment: Growth inhibition of human 786-0 cells after 48 hrs by sulforhodamine B assay; assay type: functional; conditions: 786-0, 48 h; in short: as §5
SF-539 = experiment: Growth inhibition of human SF539 cells assessed as cell growth at 10 uM after 48 hrs by sulforhodamine B assay; assay type: functional; conditions: SF-539, 48 h, read-out: Activity
In short: (§6)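 Single-dose NCI-60 screen: adherent cells in RPMI 1640 with 5% FBS were exposed to 10 µM for 48 h at 37 °C after a 24 h preincubation. They were fixed in situ with cold TCA (10% final), stained with 0.4% SRB in 1% acetic acid, solubilized in 10 mM Tris base, and read at 515 nm. Percent growth was taken relative to time-zero and control plates.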

SF-268 = experiment: Growth inhibition of human SF268 cells after 48 hrs by sulforhodamine B assay; assay type: functional; conditions: SF-268, 48 h; in short: as §2
NCI-H322M = experiment: Growth inhibition of human NCI-H322M cells after 48 hrs by sulforhodamine B assay; assay type: functional; in short: as §2
Malme-3M = experiment: Growth inhibition of human MALME-3M cells assessed as cell growth at 10 uM after 48 hrs by sulforhodamine B assay; assay type: functional; conditions: read-out: Activity; in short: as §6
IGROV-1 = experiment: Growth inhibition of human IGROV1 cells after 48 hrs by sulforhodamine B assay; assay type: functional; conditions: IGROV-1, 48 h; in short: as §5
UACC-257 = experiment: Growth inhibition of human UACC257 cells assessed as cell growth at 10 uM after 48 hrs by sulforhodamine B assay; assay type: functional; conditions: UACC-257, 48 h, read-out: Activity; in short: as §1
OVCAR-4 [3] = experiment: Growth inhibition of human OVCAR4 cells assessed as cell growth at 10 uM after 48 hrs by sulforhodamine B assay; assay type: functional; conditions: OVCAR-4, 48 h, read-out: Activity; in short: as §6
SNB-19 [4] = experiment: Growth inhibition of human SNB19 cells after 48 hrs by sulforhodamine B assay; assay type: functional; conditions: SNB-19, 48 h; in short: as §3
SK-MEL-5 = experiment: Growth inhibition of human SK-MEL-5 cells assessed as cell growth at 10 uM after 48 hrs by sulforhodamine B assay; assay type: functional; conditions: SK-MEL-5, 48 h, read-out: Activity; in short: as §6
LOX IMVI = experiment: Growth inhibition of human LOXIMVI cells assessed as cell growth at 10 uM after 48 hrs by sulforhodamine B assay; assay type: functional; conditions: read-out: Activity; in short: as §4
HOP-62 = experiment: Growth inhibition of human HOP62 cells assessed as cell growth at 10 uM after 48 hrs by sulforhodamine B assay; assay type: functional; conditions: HOP-62, 48 h, read-out: Activity; in short: as §4
ACHN = experiment: Growth inhibition of human ACHN cells after 48 hrs by sulforhodamine B assay; assay type: functional; in short: as §5
[5] = Growth inhibition of human NCI-ADR-RES cells assessed as cell growth at 10 uM after 48 hrs by sulforhodamine B assay; assay type: functional; conditions: read-out: Activity; in short: as §6
HCT-116 = experiment: Growth inhibition of human HCT116 cells after 48 hrs by sulforhodamine B assay; assay type: functional; conditions: HCT-116, 48 h; in short: as §5
[6] = Growth inhibition of human Hs 578T cells assessed as cell growth at 10 uM after 48 hrs by sulforhodamine B assay; assay type: functional; conditions: read-out: Activity; in short: as §4
HL-60(TB) = experiment: Growth inhibition of human HL-60(TB) cells after 48 hrs by sulforhodamine B assay; assay type: functional; conditions: HL-60, 48 h
In short: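 HL-60(TB) cells (suspension) grown in RPMI 1640 with 5% FBS and 2 mM L-glutamine. They were plated and preincubated for 24 h, with T0 plates fixed at that point. Drug was given at five 10-fold dilutions for 48 h at 37 °C. Settled cells were fixed with TCA (16% final), stained with 0.4% SRB in 1% acetic acid and read at 515 nm. GI50 was taken where 100×(T−T0)/(C−T0)=50.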

| Compound | growth at 10 µM (SNB-19 [1]) [%] | GI50 (OVCAR-4 [2]) [µM] | IC50 (MCF7) [µM] | GI50 (U-251) [µM] | GI50 (RXF 393) [µM] | growth at 10 µM (CAKI-1) [%] | GI50 (DU-145) [µM] | GI50 (786-0) [µM] | growth at 10 µM (SF-539) [%] | GI50 (SF-268) [µM] | GI50 (NCI-H322M) [µM] | growth at 10 µM (Malme-3M) [%] | GI50 (IGROV-1) [µM] | growth at 10 µM (UACC-257) [%] | growth at 10 µM (OVCAR-4 [3]) [%] | GI50 (SNB-19 [4]) [µM] | growth at 10 µM (SK-MEL-5) [%] | growth at 10 µM (LOX IMVI) [%] | growth at 10 µM (HOP-62) [%] | GI50 (ACHN) [µM] | also measured |
| --- | --- | --- | --- | --- | --- | --- | --- | --- | --- | --- | --- | --- | --- | --- | --- | --- | --- | --- | --- | --- | --- |
| CC(C)=CCC/C(C)=C/CC/C(C)=C/CC[C@]1(C)CCc2c3c(c(C)c(C)c2O1)OCN(CCCCCCCCO)C3 | 73.6 | 2.81 | > 20 | 2.61 | 2.45 | 31.3 | 2.98 | 2.72 | 72.6 | 2.78 | 2.7 | 71.7 | 2.88 | 119 | 57.9 | 2.47 | 83.7 | -80.1 | 63.2 | 2.62 | growth at 10 µM [5]: 66.6%; GI50 (HCT-116): 2.95 µM; growth at 10 µM [6]: 81.7%; GI50 (HL-60(TB)): 3.44 µM |
| CC(C)=CCC/C(C)=C/CC/C(C)=C/CC[C@]1(C)CCc2c3c(cc(C)c2O1)OCN(CCCCCCO)C3 | -6.48 | 0.518 | > 20 | 0.536 | 0.546 | -72.8 | 1 | 1.74 | 28.3 | 1.18 | 3.75 | -50.2 | 1.28 | 90.5 | -95.5 | 0.632 | 20.9 | -90.8 | -94.5 | 2.29 | growth at 10 µM [5]: -64.1%; GI50 (HCT-116): 0.659 µM; growth at 10 µM [6]: 29.8%; GI50 (HL-60(TB)): 1.37 µM |
| CC(C)=CCC/C(C)=C/CC/C(C)=C/CC[C@]1(C)CCc2c3c(cc(C)c2O1)OCN(CCc1ccc(O)cc1)C3 | 92.1 | 5.36 | 18.2 | 4.32 | 3.34 | 70.3 | 5.75 | 6.61 | 94.1 | 6.17 | 6.2 | 95.8 | 4.34 | 105 | 3.53 | 5.89 | 73.8 | -93 | -31.3 | 5.94 | growth at 10 µM [5]: 37.5%; GI50 (HCT-116): 3.88 µM; growth at 10 µM [6]: -6.12%; GI50 (HL-60(TB)): 3.34 µM |
| CC(C)=CCC/C(C)=C/CC/C(C)=C/CC[C@]1(C)CCc2c3c(cc(C)c2O1)OCN(CCCCCO)C3 | 82 | 5.68 | 9.1 | 5.71 | 1.94 | 74.4 | 6.28 | 6.47 | 95 | 7.13 | 6.35 | 116 | 6.18 | 83.8 | 43.3 | 5.99 | 83.9 | -0.88 | 20.6 | 5.74 | growth at 10 µM [5]: 43.1%; GI50 (HCT-116): 5.25 µM; growth at 10 µM [6]: 36.6%; GI50 (HL-60(TB)): 6.26 µM |
| CC(C)=CCC/C(C)=C/CC/C(C)=C/CC[C@]1(C)CCc2c3c(cc(C)c2O1)OCN(CCCO)C3 | 4.52 | 1.64 | > 20 | 1.72 | 1.2 | 60.4 | 1.9 | 1.86 | 74.4 | 2.04 | 1.87 | 110 | 1.81 | 64.2 | -46.5 | 1.64 | 57.5 | -89.8 | -76.3 | 1.75 | growth at 10 µM [5]: -26.4%; GI50 (HCT-116): 1.79 µM; growth at 10 µM [6]: -11.8%; GI50 (HL-60(TB)): 2.19 µM |
